# The source made the active and inactive calls. The calls are words filed in the database; no cut-off is given here.
# Legend:
# MCF7 = test: Antiproliferative activity against human MCF7 cells assessed as inhibition of cell proliferation after 72 hrs by MTT assay; format: functional, cell-based
# Procedure, shortened: (§1)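 Cells grown as monolayers in DMEM with 10% FBS, 2 mM L-glutamine, penicillin/streptomycin, 37 °C, 5% CO2. Seeded at 5000/well on day 0. Compounds added after 24 h as five serial dilutions (0,01 to 100 µM), DMSO ≤0.1%, then 72 h. MTT read-out converted to percentage growth. IC50 by linear regression; quadruplicates in three experiments.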
# [1] = (§2) Antiproliferative activity against human SW620 cells assessed as inhibition of cell proliferation after 72 hrs by MTT assay; format: functional, cell-based, SW-620; procedure, shortened: as §1
# SW-620 = test: as §2; format: functional, cell-based; procedure, shortened: as §1
# HepG2 = test: Antiproliferative activity against human HepG2 cells assessed as inhibition of cell proliferation after 72 hrs by MTT assay; format: functional, cell-based; details: for IC50: HepG2, 72 h; procedure, shortened: as §1
# BJ = test: Antiproliferative activity against human BJ cells assessed as inhibition of cell proliferation after 72 hrs by MTT assay; format: cell-based; details: for inhibition (INH): human; procedure, shortened: as §1
# HeLa = test: Antiproliferative activity against human HeLa cells assessed as inhibition of cell proliferation after 72 hrs by MTT assay; format: functional, cell-based; procedure, shortened: as §1
# Calf thymus DNA [2] = test: Binding affinity to calf thymus DNA assessed as change in melting temperature at drug/ base pair ratio of 0.25 by spectrophotometry; format: nucleic-acid assay; details: Bos taurus
# Procedure, shortened: (§3)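 CT-DNA absorbance followed at 260 nm from 20 to 100 °C, rising 1 °C per min, in BPE buffer, with or without compound at drug/base-pair ratio 0.25 or 0.5. Tm taken as midpoint of the hyperchromic transition from first-derivative plots. ΔTm is Tm with compound minus Tm of DNA alone.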
# Calf thymus DNA [3] = test: Binding affinity to calf thymus DNA assessed as change in melting temperature at drug/ base pair ratio of 0.5 by spectrophotometry; format: nucleic-acid assay; details: Bos taurus; procedure, shortened: as §3
# Calf thymus DNA [4] = test: Binding affinity to calf thymus DNA at 50 uM circular dichroism spectroscopy; format: nucleic-acid assay; details: Bos taurus
# Procedure, shortened: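 CD spectra recorded from 480 to 230 nm, 10 mm path, 20 °C, in BPE buffer. CT-DNA (50 µM) incubated with compound rising from 1 to 60 µM or to 80 µM. Compound without DNA served as the control for intrinsic CD.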
# [5] = target: T1, DNA topoisomerase 1 (Homo sapiens) (UniProt P11387); test: Inhibition of human topoisomerase 1 assessed as topoisomerase poison activity by measuring generation of open circular DNA using supercoiled pUC19 DNA at 5 to 50 uM by agarose gel electrophoresis
# T1 sequence (whole entry): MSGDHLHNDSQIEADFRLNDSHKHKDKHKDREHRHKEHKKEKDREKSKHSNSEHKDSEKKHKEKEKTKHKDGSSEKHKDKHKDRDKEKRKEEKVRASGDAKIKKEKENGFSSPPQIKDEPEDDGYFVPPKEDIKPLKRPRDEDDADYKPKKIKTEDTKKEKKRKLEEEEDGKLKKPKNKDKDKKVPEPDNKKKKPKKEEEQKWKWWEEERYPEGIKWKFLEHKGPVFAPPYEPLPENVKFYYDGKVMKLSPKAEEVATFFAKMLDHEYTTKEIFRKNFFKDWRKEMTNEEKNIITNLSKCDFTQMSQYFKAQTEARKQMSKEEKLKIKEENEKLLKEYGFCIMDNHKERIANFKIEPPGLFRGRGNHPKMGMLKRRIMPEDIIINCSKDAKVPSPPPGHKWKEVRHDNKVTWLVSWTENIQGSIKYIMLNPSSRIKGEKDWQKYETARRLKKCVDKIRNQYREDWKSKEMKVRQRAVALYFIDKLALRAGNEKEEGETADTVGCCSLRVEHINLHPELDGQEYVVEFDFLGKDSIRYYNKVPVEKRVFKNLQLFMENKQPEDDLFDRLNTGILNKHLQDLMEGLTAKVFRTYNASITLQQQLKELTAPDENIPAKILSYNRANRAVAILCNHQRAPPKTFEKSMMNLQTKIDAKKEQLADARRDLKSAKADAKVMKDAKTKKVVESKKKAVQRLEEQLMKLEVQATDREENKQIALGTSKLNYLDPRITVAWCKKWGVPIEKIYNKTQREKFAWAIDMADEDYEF
# Procedure, shortened: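 Supercoiled pUC19 plasmid was incubated with human topoisomerase I and graded compound concentrations. Reactions were stopped with SDS and proteinase K. DNA forms were resolved on 1% agarose in TBE (2 h, 120 V), post-stained with ethidium bromide and photographed under UV. Poisoning was read as appearance of nicked DNA, with camptothecin as the positive control.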
# [6] = Binding affinity to pBluescript 265 bp DNA fragment (unknown origin) at 1 to 25 uM incubated for 15 mins by DNase-1 foot printing assay
# Procedure, shortened: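 265 bp EcoRI/PvuII fragment of pBluescript, 3'-end labelled with α[32P]-dATP, incubated with compound (up to 50 µM) for 15 min at 37 °C, then mildly digested with DNase I. Run on 8% denaturing polyacrylamide/8 M urea gels and imaged by phosphor screen. Base positions assigned against a DMS/piperidine G-track.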
# Nucleic Acid [7] = test: Induction of DNA intercalation in supercoiled pUC19 DNA in presence of human topoisomerase 1 assessed as effect on topoisomerase 1-mediated DNA relaxation at 5 to 50 uM by agarose gel electrophoresis; format: nucleic-acid assay; details: Escherichia coli
# Procedure, shortened: (§4)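 Supercoiled pUC19 incubated with human topoisomerase I and graded compound concentrations. Stopped with SDS/proteinase K. DNA forms resolved on 1% agarose in TBE, 2 h at 120 V, stained post-run with ethidium bromide and viewed under UV. Camptothecin was the topo I poison control.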
# Nucleic Acid [8] = test: Induction of DNA intercalation in supercoiled pUC19 DNA in presence of human topoisomerase 1 assessed as effect on topoisomerase 1-mediated DNA relaxation at 50 uM by agarose gel electrophoresis; format: nucleic-acid assay; details: Escherichia coli; procedure, shortened: as §4
SMILES,"IC50 (MCF7; Homo sapiens, MCF7, 72 h)",IC50 (HepG2),"IC50 (HeLa; Homo sapiens, HeLa, 72 h)",ΔTm (Calf thymus DNA [3]),inhibition (MCF7),"IC50 ([1]; Homo sapiens, SW-620, 72 h)",inhibition (SW-620),inhibition (HepG2),"IC50 (BJ; Homo sapiens, BJ, 72 h)","inhibition (INH) (BJ; bj, 72 h)",inhibition (HeLa),inhibition [5],other results
Cl.c1ccc2c(c1)CN(c1ccc(C3=NCCN3)cc1)/C2=N/c1ccc(C2=NCCN2)cc1,20 µM,83.2 µM,78 µM,19.6 °C,Dose-dependent effect,> 100 µM,Dose-dependent effect,Dose-dependent effect,8.77 µM,Dose-dependent effect,Dose-dependent effect,inactive,ΔTm (Calf thymus DNA [2]): 16 °C; Activity (Calf thymus DNA [4]): Active; Activity [6]: inactive; Activity (Nucleic Acid [7]): Active
Cl.Nc1ccc(/N=C2\c3ccccc3CN2c2ccc(N)cc2)cc1,–,–,–,–,–,–,–,–,–,Dose-dependent effect,–,–,IC50 (MCF7; mcf7): 0.73 µM; IC50 ([1]; sw-620): 51.1 µM; IC50 (BJ; bj): 80.5 µM; IC50 (HeLa; hela): 62.4 µM
Nc1ccc(/N=C2\c3ccccc3CN2c2ccc(N)cc2)cc1 [listing 1 of 2 here],–,–,–,0 °C,Dose-dependent effect,–,Dose-dependent effect,Dose-dependent effect,–,–,Dose-dependent effect,inactive,Activity (Nucleic Acid [7]): inactive
Nc1ccc(/N=C2\c3ccccc3CN2c2ccc(N)nc2)cn1,80.7 µM,88.9 µM,> 100 µM,–,Dose-dependent effect,> 100 µM,Dose-dependent effect,Dose-dependent effect,> 100 µM,Dose-dependent effect,Dose-dependent effect,–,–
Nc1ccc(/N=C2\c3ccccc3CN2c2ccc(N)cc2)cc1 [listing 2 of 2 here],–,> 100 µM,> 100 µM,–,–,> 100 µM,–,–,> 100 µM,Dose-dependent effect,–,–,IC50 (MCF7; mcf7): 0.05 µM
CC(C)NC(=N)c1ccc(/N=C2\c3ccccc3CN2c2ccc(C(=N)NC(C)C)cn2)nc1.Cl,> 100 µM,> 100 µM,> 100 µM,4.4 °C,Dose-dependent effect,> 100 µM,Dose-dependent effect,Dose-dependent effect,> 100 µM,Dose-dependent effect,Dose-dependent effect,inactive,Activity (Calf thymus DNA [4]): inactive

# Further compounds by falling IC50 (HepG2), results first:
"IC50 (MCF7; Homo sapiens, MCF7, 72 h)",IC50 (HepG2),"IC50 (HeLa; Homo sapiens, HeLa, 72 h)",ΔTm (Calf thymus DNA [3]),SMILES,inhibition (MCF7),"IC50 ([1]; Homo sapiens, SW-620, 72 h)",inhibition (SW-620),inhibition (HepG2),"IC50 (BJ; Homo sapiens, BJ, 72 h)","inhibition (INH) (BJ; bj, 72 h)",inhibition (HeLa),inhibition [5],other results
8.99 µM,82.3 µM,92.5 µM,–,CN(C)c1ccc(/N=C2\c3ccccc3CN2c2ccc(N(C)C)cc2)cc1,Dose-dependent effect,> 100 µM,Dose-dependent effect,Dose-dependent effect,> 100 µM,Dose-dependent effect,Dose-dependent effect,–,–
38.2 µM,71 µM,> 100 µM,–,CC(=O)Nc1ccc(/N=C2\c3ccccc3CN2c2ccc(NC(C)=O)cc2)cc1,Dose-dependent effect,> 100 µM,Dose-dependent effect,Dose-dependent effect,92.4 µM,Dose-dependent effect,Dose-dependent effect,–,–
6.43 µM,51.5 µM,> 100 µM,–,CC(C)NC(=N)c1ccc(N2Cc3ccccc3C2=O)nc1.Cl,Dose-dependent effect,79.9 µM,Dose-dependent effect,Dose-dependent effect,18.1 µM,Dose-dependent effect,Dose-dependent effect,–,–
0.7 µM,43.2 µM,97.1 µM,0 °C,Cc1ccnc(/N=C2\c3ccccc3CN2c2cc(C)ccn2)c1,Dose-dependent effect,> 100 µM,Dose-dependent effect,Dose-dependent effect,80.1 µM,Dose-dependent effect,Dose-dependent effect,inactive,Activity (Nucleic Acid [8]): Active
35.6 µM,40.6 µM,60 µM,–,Cl.N=C(N)c1ccc(N2Cc3ccccc3C2=O)nc1,Dose-dependent effect,44.8 µM,Dose-dependent effect,Dose-dependent effect,15.8 µM,Dose-dependent effect,Dose-dependent effect,–,–
42.1 µM,33.9 µM,68.8 µM,14.6 °C,Cl.N=C(N)c1ccc(/N=C2\c3ccccc3CN2c2ccc(C(=N)N)nc2)cn1,Dose-dependent effect,> 100 µM,Dose-dependent effect,Dose-dependent effect,> 100 µM,Dose-dependent effect,Dose-dependent effect,inactive,ΔTm (Calf thymus DNA [2]): 8.8 °C; Activity (Calf thymus DNA [4]): Active; Activity (Nucleic Acid [7]): Active
16 µM,30.4 µM,> 100 µM,0 °C,CC(=O)Nc1ccc(/N=C2\c3ccccc3CN2c2ccc(NC(C)=O)nc2)cn1,Dose-dependent effect,> 100 µM,Dose-dependent effect,Dose-dependent effect,> 100 µM,Dose-dependent effect,Dose-dependent effect,inactive,Activity (Nucleic Acid [7]): inactive
40.5 µM,5.51 µM,4.46 µM,–,N#Cc1ccc(/N=C2\c3ccccc3CN2c2ccc(C#N)nc2)cn1,Dose-dependent effect,83.8 µM,Dose-dependent effect,Dose-dependent effect,9 µM,Dose-dependent effect,Dose-dependent effect,–,–

# Source: ChEMBL document CHEMBL3352181, “Novel phenyl and pyridyl substituted derivatives of isoindolines: Synthesis, antitumor activity and DNA binding features” (Eur J Med Chem, 2014)
